# Only a selection was taken, and hits are over-represented in it overall.
# Lmaj promast: inhibitors of Leishmania major promastigote growth; Leishmania major promastigotes, resazurin fluorescence viability; inhibition, % at 10 µM; 200,000 compounds, 9% hits; AID 1063; in the data active = inhibition above about 50%;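 also: promastigotes grown with compound for 44 hours at 28 °C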
# T cruzi repl: blocks replication of Trypanosoma cruzi; T. cruzi beta-gal in NIH3T3, luminescence, 90 h; inhibition, % (concentration not given with the values); 300,000 compounds, 1.4% hits;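 active = mean inhibition across valid replicates above about 55%, limit read from the data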;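 also: signal also drops with host cell toxicity which is not excluded here; 0% = plate median of DMSO wells and 100% = zero luminescence signal; higher percent means less beta-gal luminescence so fewer parasites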
#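 Assay system: NIH/3T3 fibroblasts plus reporter T. cruzi. Amount: NIH/3T3 cells, 5,000 per well. Buffer or medium: DMEM, 2% fetal bovine serum. Doses: compound pinned at 50 nL/well, DMSO. Schedule: ≥90 h infection period, 3 h prior cell attachment. Signal: luminescent β-galactosidase signal after 60 min lysis. Read-out: parasite load inhibition, %.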
# MPTP inh: inhibitors of mitochondrial permeability transition pore; isolated mouse mitochondria, Ca2+ swelling absorbance, 30 min; inhibition, % at 10 µM; 360,000 compounds, 1.4% hits; AID 602449;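 active = inhibition of 50% or more, scaled per plate between neutral and stimulator controls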;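 also: 0% = DMSO wells given calcium and 100% = 1 mM EGTA wells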
# Redox H2O2 prof: compounds producing H2O2 with reducing agent – biochemical, NIH compound library profiling, artefact control for MLSCN library redox annotation, primary screen | DTT-dependent redox cycling H2O2, phenol red/HRP absorbance; 100% = 100 µM peroxide control, 0% = buffer | activation, % at 10 µM | 200,000 compounds, 0.03% hits | AID 878;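 active = activation of at least 50% relative to the plate's high and low controls in the primary single-dose screen; inactive = activation below 50%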;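 also: compound incubated with DTT at 0.8 mM final as the reducing agent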
# Hep lipid drop: hepatic lipid droplet formation modulation. AML12 mouse hepatocytes, oleate lipid droplets, BODIPY imaging. AID 1656. inhibition, % at 6.5 µM. 240,000 compounds, 0.4% hits;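 active = lipid droplet intensity inhibited by at least 50%, with more than 500 cells counted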
#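 Assay system: AML12 hepatocytes (mouse); Probe or stimulus: oleic acid at 100 µM to induce lipid droplet formation; Dosing: compound at 6.5 µM only; Schedule: compound with oleate, overnight; Detection: fluorescence imaging, 20x objective, two fields per well; Measure: % inhibition of lipid droplet signal.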
# The depositor's hits bear a star; . = not tested or not shown.
SMILES,Lmaj promast,T cruzi repl,MPTP inh,Redox H2O2 prof,Hep lipid drop
O=C(NCCCN1CCOCC1)c1[nH]c(C(F)(F)F)nc1-c1ccccc1,.,.,-1,.,.
COC(=O)c1ccc(NC(=S)NC2CC2)cc1,13,-25,1,0,2
O[C@H]1C[C@H](c2ccccc2)N(CC2CCCCC2)C[C@@H]1n1cc(C2CC2)nn1,.,.,-2,.,.
Cc1ccc(S(=O)(=O)N2CCC(C(=O)N3CC(C)OC(C)C3)CC2)cc1 (stereo unspecified),.,-21,-2,.,9
CCN(CC)C(=O)C(C)OC(=O)COc1ccc(Cl)cc1Cl (stereo unspecified),58*,-5,1,0,8
Cc1ccc(/C=N/Nc2nncc(-c3ccccc3)n2)o1,9,15,-1,0,-12
Cc1cc(/C=N/NC(N)=S)c(C)n1-c1ccc(Cl)c(Cl)c1,100*,53,12,1,2
Cc1ccc(C(c2c(C)[nH][nH]c2=O)c2c(C)[nH][nH]c2=O)cc1[N+](=O)[O-],58*,-3,0,0,5
O=C(O)CCCn1cc(NC(=O)COc2cc(F)ccc2[N+](=O)[O-])cn1,-8,-7,-1,-1,2
CCCc1c(C(=O)N/N=C/c2cccc(OCc3ccc(F)cc3)c2)nnn1-c1nonc1N,.,4,0,.,0
Cc1nc(N2CCN(C(=O)c3ccco3)CC2)c2oc3ccccc3c2n1,.,-11,-1,.,.
CCCCn1c(N)c(N(CCOC)C(=O)COc2ccc(Cl)cc2)c(=O)[nH]c1=O,-2,-1,-1,0,11
O=C(CCCCCCCC(=O)c1ccccc1)c1ccccc1,-7,-8,1,0,3
CCN(CC)c1ccc(/C=N/Nc2nc3ccccc3[nH]2)cc1,100*,51,12,0,-89
Cc1c(C)n(CCCN(C)C)c2ncnc(NC3CCCCC3)c12,.,56*,0,.,-1
Cc1cc(C)nc(SCC(=O)N2CCc3ccccc32)n1,.,-8,0,.,5
COc1ccccc1N(Cc1cc(=O)[nH]c2ccccc12)C(=O)c1ccc([N+](=O)[O-])cc1,.,14,3,.,1
CC(C)(C)NC(=O)c1ccc(COc2ccc(Cl)cc2Cl)o1,.,15,1,.,-24
CCN(CC)CCCNC(=O)CSc1nc2c(c(C(F)(F)F)n1)CCc1ccccc1-2,60*,26,-4,-1,-12
CCN(c1ccccc1)S(=O)(=O)c1ccc(Cl)c(C(=O)NCC2CCCO2)c1 (stereo unspecified),10,3,-1,1,-10
CCC1Oc2ccc(C)cc2N(CC(=O)N(Cc2cccnc2)Cc2cccc(F)c2)C1=O (stereo unspecified),93*,59*,1,0,17
CC(=O)c1cccc(CN2CCCC(CCC(=O)NCc3ccccc3F)C2)c1 (stereo unspecified),92*,61*,1,-1,-8
Cc1nn(C)c2ncc(C(=O)c3ccccc3O)cc12,.,-13,0,.,-2
O=C1CC(c2ccccc2)CC(=O)N1c1ccc(C(F)(F)F)cc1,.,.,0,.,.
Cc1cccn2c(=O)c3cc(C(=O)N(C)C)n(C)c3nc12,87*,2,-1,2,.
SMILES,Lmaj promast,T cruzi repl,MPTP inh,Redox H2O2 prof,Hep lipid drop
CCOc1ccc2nc(Nc3nc(CSc4nnnn4-c4ccccc4)cc(=O)[nH]3)nc(C)c2c1,50*,18,1,1,-4
Cc1csc(NC(=O)CSc2nccn2C)n1,.,-10,0,.,4
Cc1ccc(CN2CC(C(=O)N3CCN(S(=O)(=O)c4cccc(F)c4)CC3)CC2=O)cc1 (stereo unspecified),.,-6,0,.,.
Cn1nccc1C(=O)Nc1ccn(C23CC4CC(CC(C4)C2)C3)n1,53*,2,4,-1,-35
c1ccc(Oc2nc(-c3ccccn3)nc3ccccc23)cc1,.,65*,1,.,-7
CCc1nc(C)cn1S(=O)(=O)c1cc(C)c(OC)c(C)c1C,93*,-11,0,0,-12
Cn1c(=O)c(C(=O)COc2ccc(F)cc2Cl)c(N)n(Cc2ccccc2)c1=O,56*,13,0,-1,24
C(=C\c1ccccc1)/CN1CCN(C(c2ccccc2)c2ccccc2)CC1,27,-2,4,1,-9
CSc1nc(-c2ccc(C)cc2)nc(C(Cl)Cl)n1,-3,56*,-1,-5,.
COc1ccc2c(c1)c1nnc(SCC(=O)N3CCCCC3C)nc1n2C (stereo unspecified),85*,25,1,2,.
CC(C)NC(=S)N=Nc1c(O)[nH]c2ccc(C(C)C)cc12,91*,59*,7,0,11
Nc1cc(S(=O)(=O)Nc2ccccc2Cl)ccc1N1CCCC1,.,2,10,.,-5
COc1ccc(/C=C/C(=O)C2(O)CCCCC2)cc1OC,41,6,0,-1,-1
CCN(CC)CCN(C)C(=O)CCc1nnc(-c2ccc(C)s2)o1,-5,57*,-1,0,3
O=C(NC(=S)Nc1ccc(CN2CCCCC2)cc1)c1ccco1,28,14,-3,0,14
Cc1cc(=O)oc2cc(Oc3ncccc3[N+](=O)[O-])ccc12,-10,-23,0,-1,-7
Cn1cnc2c1c(=O)n(Cc1cccc(Cl)c1)c(=O)n2C,.,-7,-1,.,.
COc1cccc(NC(=S)N(CCCN2CCOCC2)C(C)c2cc3ccccc3o2)c1 (stereo unspecified),97*,18,2,0,-13
O=S(=O)(Nc1cccc2cccnc12)c1ccc(S(=O)(=O)N2CCCC2)cc1,99*,69*,-2,0,-19
Cc1ccc2c(c1)c1c(n2C)C(C(N)=O)CCC1 (stereo unspecified),-12,-20,10,0,1
CN(C)c1ncc(CN2CCC(CO)(CCCc3ccccc3)CC2)s1,.,56*,0,.,13
COc1ccc(OCc2nnc(SCC(=O)N(C)Cc3ccccc3)n2N)cc1,-5,-2,-4,-2,-11
O=c1c2cc(NC(=S)NC3CCN(Cc4ccccc4)CC3)ccc2nc2n1CCCCC2,54*,38,-3,-1,26
COc1ccc(-c2csc(-c3ccc(C(=O)O)cc3)n2)cc1,10,-7,0,0,-2
O=C1CCC([N+](=O)[O-])C(c2cc(Br)ccc2F)N1 (stereo unspecified),.,-15,0,.,.
OCCN(CCO)CC(O)COc1ccc(Br)cc1 (stereo unspecified),.,8,-2,.,-10
Cc1onc(-c2ccccc2)c1C(=O)Nc1ccccc1N1CCOCC1,69*,-5,3,-1,-10
Cc1cc(NC(=O)CCC(=O)N(CCC(C)C)C(C(=O)NC2CCCC2)c2ccccc2C)no1 (stereo unspecified),.,8,0,.,-2
CCNC(=S)Nc1cc(Cl)ccc1Oc1ccccc1,67*,-3,31,0,19
COc1ccc(S(=O)(=O)Nc2ccccc2C(=O)NC(C)(C)C)cc1OC,-8,-4,-1,0,1
